The values below come from paper PMC6620733 (Biochemistry, 2019).

The target of assay [1] is T1, bMunc13-2 (Rattus norvegicus, UniProt Q62769). Put plainly: Translocation of GFP-tagged bMunc13-2 in living HT22 cells. The assay is classed as cell-based. As to conditions: living HT22 cells, 10, 100, 1000 nM, 0–15 min. An outline of the steps:
(§1)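 GFP-tagged bMunc13-2 or ubMunc13-2 is expressed in living HT22 cells (passages 2–16, X-tremeGENE HP transfection). Imaging is in phenol red-free DMEM with 1% FBS, 24 h post-transfection. Test compound at 10, 100 or 1000 nM is added at time zero, with confocal frames every 30 s (488/500–530 nm). Plasma membrane/cytoplasm ratio is normalized to time zero. bMunc13-2: 3–6 cells per concentration; ubMunc13-2: 5–9 cells; three independent experiments.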

In assay [2] the target is T1, bMunc13-2. The assay is classed as cell-based. As to conditions: HT22 cells, immunoblotting (1 μM) and confocal microscopy (0–2 μM), 5 min. An outline of the steps: (§2)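 Transfected HT22 cells (DMEM, 10% FBS, 70–80% confluent, Lipofectamine, antibiotic-free medium) express GFP-Munc13-1 or GFP-bMunc13-2 and are treated with 1 μM test compound. A kit separates the fractions: cytosolic buffer spin at 500g, 5 min; pellet in membrane buffer, 4 °C, 10 min, then 3000g, 5 min. 40 μg protein is run on 4–15% SDS–PAGE (membrane samples unheated). Probes are anti-GFP 1:500, Na,K-ATPase and β-actin 1:2000, with infrared detection.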

Assay [3] concerns the target PKCδ (Homo sapiens, UniProt Q05655). Put plainly: Translocation of GFP-tagged PKCδ in living HT22 cells. It is filed as cell-based. An outline of the steps: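 For PKCδ, living HT22 cells (passages 2–16) transiently express GFP-tagged PKCδ (X-tremeGENE HP). After 24 h, medium is changed to phenol red-free DMEM with 1% FBS. Test compound at 10, 100 or 1000 nM is added at time zero, with confocal imaging every 30 s (488 nm excitation, 500–530 nm emission). Nuclear membrane/cytoplasm intensity ratio is normalized to time zero. 4–7 cells per concentration, three independent experiments.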

The target in assay [4] is T2, full-length Munc13-1 (Rattus norvegicus, UniProt Q62768). The assay can be described thus: In vitro [3H]PDBu binding assay, full-length Munc13-1.
The target in assay [5] is T3, Munc13-1 (Rattus norvegicus, UniProt Q62768). It is filed as cell-based. As to conditions: HT22 cells, 0–2 μM, 5 min, confocal. An outline of the steps:
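HT22 cells are seeded on coverslips at 6 × 10^4/well and, at 70–80% confluency, transfected with Munc13-1-GFP (Lipofectamine, antibiotic-free DMEM). They are exposed to 0.1–2 μM test compound for 5 min, then fixed in 4% PFA for 10 min and imaged by confocal at 63×. Read-out is the ratio of mean membrane intensity (outer 300 nm) to whole-cell intensity. Statistics use two-way ANOVA with Tukey.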

The test system of assay [6] is endogenous Munc13-1 in HT22 cells. Put plainly: Expression of endogenous Munc13-1 in differentiated HT22 cells. The assay is classed as cell-based, mouse. As to conditions: 24 h. An outline of the steps: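 Endogenous protein by Western blot: HT22 cells are differentiated in NeuroBasal medium with […], cAMP, L-glutamine and antibiotics. At 48–72 h after day 0, test compound is added at 0.1 or 0.5 μM for 24 h. Lysis in modified RIPA with protease/phosphatase inhibitors, sonication, 14000g 30 min at 4 °C. 7.5–10% SDS–PAGE, nitrocellulose, 2.5% BSA block. Anti-Munc13-1 1:500 and β-actin 1:5000, HRP secondary, ECL. Densitometric Munc13-1:β-actin ratio.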

The target of assay [7] is T2, full-length Munc13-1. It is filed as cell-based. An outline of the steps: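 Living HT22 cells (passages 2–16) are transfected with GFP-tagged full-length Munc13-1 (X-tremeGENE HP), then transferred after 24 h into phenol red-free DMEM with 1% FBS. Test compound at 10, 100 or 1000 nM is added at time zero. Confocal imaging every 30 s (488 nm excitation, 500–530 nm emission). Plasma membrane/cytoplasm mean intensity ratio is normalized to time zero. 5–9 cells per concentration, three independent experiments; saturated cells excluded.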

In assay [8] the target is Munc13-1^H567K (Rattus norvegicus, UniProt Q62768, H567K). It is filed as cell-based. As to conditions: HT22 cells, 0–2 μM, 5 min. The method in brief: (§3)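 Fixed-cell confocal: HT22 cells in DMEM with 10% FBS and 2 mM glutamine are seeded on coverslips 24 h before transfection. At 70–80% confluence they are transfected (Lipofectamine 3000) with GFP-tagged mutant Munc13-1 plasmid in antibiotic-free medium. Treatment with test compound or PMA at 0.1–2 μM, then fixation in 4% PFA for 10 min and imaging at 63×. Ratio of mean membrane (outer 300 nm) to whole-cell GFP intensity.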

The target in assay [9] is Munc13-1 C1 W22A mutant (Rattus norvegicus, UniProt Q62768, W588A). The assay can be described thus: In vitro [3H]PDBu binding assay, Munc13-1 C1 domain W22A. As to conditions: for decrease in affinity of W588A (W22A) mutant C1 domain versus WT: 100% PS.
The target of assay [10] is ubMunc13-2 (Rattus norvegicus, UniProt Q62769). Put plainly: Translocation of GFP-tagged ubMunc13-2 in living HT22 cells. It is filed as cell-based. As to conditions: living HT22 cells, 10, 100, 1000 nM, 0–15 min. The method in brief:
as §1

Assay [11] concerns endogenous Munc13-1 in primary hippocampal neurons. The assay can be described thus: Expression of endogenous Munc13-1 in primary hippocampal neurons. The assay is classed as cell-based. As to conditions: mouse primary hippocampal neurons, 0.1 or 0.5 μM, 24 h. An outline of the steps: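 Hippocampi come from E18 mouse pups and are dissociated with trypsin/EDTA (20 min, 37 °C). Cells are plated at 8 × 10^4/well on poly-D-lysine coverslips in B-27 medium, and 7–8-day cultures are treated with 0.1 or 0.5 μM for 24 h. Cells are fixed in 4% PFA for 15 min and stained overnight at 4 °C with anti-Munc13-1 1:500, Tuj1 1:1000 and DAPI. Cytosolic Munc13-1 is measured by confocal in 3 wells × 3 cells per group.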

The target in assay [12] is T3, Munc13-1. The assay can be described thus: Cell fractionation and Western blot of HT22 cells expressing GFP-tagged Munc13-1. As to conditions: 1 μM, 5 min, cell fractionation and immunoblot. It is filed as cell-based. The method in brief:
as §2

Assay [13] has as its target Munc13-1 C1 domain WT (Rattus norvegicus, UniProt Q62768). The assay can be described thus: In vitro [3H]PDBu binding assay, isolated Munc13-1 C1 domain. As to conditions: for affinity better than that of PDBu: isolated C1 domain; for Kd: read-out: Kd for PDBu.
In assay [14] the target is Munc13-1 C1 domain (Rattus norvegicus, UniProt Q62768). It is filed as cell-based. As to conditions: living HT22 cells, 1 μM. An outline of the steps: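 Live-cell imaging, C1 domain: HT22 cells (passages 2–16; high-glucose DMEM, 10% FBS, 2 mM L-glutamine) are transfected with GFP-tagged Munc13-1 C1 domain (X-tremeGENE HP). After 24 h they are moved to phenol red-free DMEM with 1% FBS. Test compound 1 μM is added at time zero, with confocal images every 30 s (488 nm excitation, 500–530 nm emission). Cytoplasm/nucleus intensity ratio is normalized to time zero. 11–16 cells per treatment, three independent experiments; saturated cells excluded.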

Assay [15] addresses Munc13-1^W588A (Rattus norvegicus, UniProt Q62768, W588A). The assay is classed as cell-based. As to conditions: HT22 cells, 1 μM, 5 min. The method in brief: as §3
The mark [16] stands for this setting: read-out: Kd for PDBu, 100:0 PS/PC.

Like-named read-outs stand apart in the source and are kept apart here.

T1 sequence (Q62769 1-1985 isoform Q62769-2): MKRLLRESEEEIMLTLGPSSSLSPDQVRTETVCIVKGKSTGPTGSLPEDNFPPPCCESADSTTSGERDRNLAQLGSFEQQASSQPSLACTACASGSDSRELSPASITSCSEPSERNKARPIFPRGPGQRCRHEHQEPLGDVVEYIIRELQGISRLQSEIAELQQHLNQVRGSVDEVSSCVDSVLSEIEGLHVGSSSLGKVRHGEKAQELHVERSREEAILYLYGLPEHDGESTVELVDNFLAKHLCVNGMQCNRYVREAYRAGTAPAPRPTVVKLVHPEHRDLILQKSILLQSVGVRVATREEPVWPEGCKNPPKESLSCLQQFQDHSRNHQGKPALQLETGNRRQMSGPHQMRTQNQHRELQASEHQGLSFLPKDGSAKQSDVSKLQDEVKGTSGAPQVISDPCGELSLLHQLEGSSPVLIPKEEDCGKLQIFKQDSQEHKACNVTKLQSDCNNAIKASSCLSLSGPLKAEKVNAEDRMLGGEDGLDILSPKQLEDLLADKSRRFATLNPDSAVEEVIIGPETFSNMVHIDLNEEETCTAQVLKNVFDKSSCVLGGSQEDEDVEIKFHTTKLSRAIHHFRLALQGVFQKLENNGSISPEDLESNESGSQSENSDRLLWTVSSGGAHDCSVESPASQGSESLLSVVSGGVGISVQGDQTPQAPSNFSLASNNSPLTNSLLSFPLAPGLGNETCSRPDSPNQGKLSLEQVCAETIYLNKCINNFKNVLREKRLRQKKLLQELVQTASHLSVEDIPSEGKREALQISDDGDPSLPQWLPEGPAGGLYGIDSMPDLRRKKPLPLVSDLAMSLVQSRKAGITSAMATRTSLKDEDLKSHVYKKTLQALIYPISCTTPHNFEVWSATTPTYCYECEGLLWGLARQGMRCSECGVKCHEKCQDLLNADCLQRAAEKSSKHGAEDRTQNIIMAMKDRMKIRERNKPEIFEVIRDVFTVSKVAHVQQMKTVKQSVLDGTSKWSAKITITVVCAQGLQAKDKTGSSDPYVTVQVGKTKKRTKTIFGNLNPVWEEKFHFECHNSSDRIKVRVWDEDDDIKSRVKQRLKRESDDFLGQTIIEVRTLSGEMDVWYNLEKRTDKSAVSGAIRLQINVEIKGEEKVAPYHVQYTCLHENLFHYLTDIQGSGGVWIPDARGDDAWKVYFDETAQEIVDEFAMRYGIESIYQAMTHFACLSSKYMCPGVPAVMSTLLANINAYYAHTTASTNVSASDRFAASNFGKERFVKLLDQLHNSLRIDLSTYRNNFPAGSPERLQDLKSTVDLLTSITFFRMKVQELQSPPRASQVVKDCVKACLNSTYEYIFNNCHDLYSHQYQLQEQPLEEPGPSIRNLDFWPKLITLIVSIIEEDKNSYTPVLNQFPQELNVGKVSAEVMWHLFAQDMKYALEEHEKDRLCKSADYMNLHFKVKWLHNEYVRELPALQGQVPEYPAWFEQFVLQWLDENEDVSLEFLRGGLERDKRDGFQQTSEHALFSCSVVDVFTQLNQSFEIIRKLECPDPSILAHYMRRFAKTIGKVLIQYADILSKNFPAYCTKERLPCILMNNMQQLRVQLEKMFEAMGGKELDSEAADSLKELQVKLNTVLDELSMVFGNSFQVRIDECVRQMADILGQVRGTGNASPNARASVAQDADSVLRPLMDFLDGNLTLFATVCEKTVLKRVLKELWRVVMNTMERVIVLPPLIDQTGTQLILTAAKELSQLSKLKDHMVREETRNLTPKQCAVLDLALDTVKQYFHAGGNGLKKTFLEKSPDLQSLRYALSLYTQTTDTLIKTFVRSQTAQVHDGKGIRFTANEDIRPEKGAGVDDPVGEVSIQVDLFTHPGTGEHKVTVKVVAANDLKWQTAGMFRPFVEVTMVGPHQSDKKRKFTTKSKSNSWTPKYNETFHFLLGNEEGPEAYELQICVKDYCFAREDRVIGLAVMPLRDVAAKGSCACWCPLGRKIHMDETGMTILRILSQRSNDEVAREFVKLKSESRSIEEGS
PKCδ, sequence (Q05655 whole entry): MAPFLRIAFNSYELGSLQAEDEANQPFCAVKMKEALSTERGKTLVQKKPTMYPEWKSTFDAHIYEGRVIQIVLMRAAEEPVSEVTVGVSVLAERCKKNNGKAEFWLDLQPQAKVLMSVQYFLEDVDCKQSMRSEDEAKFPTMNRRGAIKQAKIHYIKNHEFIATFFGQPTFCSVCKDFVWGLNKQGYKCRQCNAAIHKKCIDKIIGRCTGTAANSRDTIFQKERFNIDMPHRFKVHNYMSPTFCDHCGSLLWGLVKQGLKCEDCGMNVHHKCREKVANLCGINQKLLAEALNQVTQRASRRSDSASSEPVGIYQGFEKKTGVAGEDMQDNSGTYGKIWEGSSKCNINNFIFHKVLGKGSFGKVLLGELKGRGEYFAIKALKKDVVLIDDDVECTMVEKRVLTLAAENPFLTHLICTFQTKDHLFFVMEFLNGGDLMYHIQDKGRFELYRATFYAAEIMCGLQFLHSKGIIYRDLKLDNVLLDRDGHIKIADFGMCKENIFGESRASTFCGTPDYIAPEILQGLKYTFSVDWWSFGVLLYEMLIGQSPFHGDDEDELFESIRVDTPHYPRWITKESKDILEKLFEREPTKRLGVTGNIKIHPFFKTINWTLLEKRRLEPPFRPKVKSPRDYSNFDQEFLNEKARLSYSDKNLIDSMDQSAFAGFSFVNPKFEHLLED

As to `CCC/C=C/C=C/C(=O)O[C@H]1/C(=C/C(=O)OC)C[C@H]2C[C@H]([C@@H](C)O)OC(=O)C[C@H](O)C[C@@H]3C[C@H](OC(C)=O)C(C)(C)[C@](O)(C[C@@H]4C/C(=C/C(=O)OC)C[C@H](/C=C/C(C)(C)[C@]1(O)O2)O4)O3` [bryostatin 1], the “translocation of bMunc13-2” value in assay [1] is “clear translocation”. Further, the “translocation of GFP-tagged bMunc13-2” value in assay [2] is “translocation similar to that of GFP-tagged Munc13-1”. For the same compound, the “stimulation of translocation at 100 nM as fraction of that caused by 1000 nM” value in [3] (PKCδ, 15 min value) amounted to 63%; in assay [7] (Munc13-1, 15 min value) it was 30%. The “translocation of PKCδ” value in assay [3] (living HT22 cells, 10, 100, 1000 nM, 0–15 min) was “induces translocation of PKCδ to the nuclear membrane and to internal membranes, rather than to the plasma membrane”. Moreover, the Ki in assay [4] is 0.45 ± 0.04 nM; in assay [9] it was 54 ± 12 nM; in [13] (Ki for bryostatin 1, 5:95 PS/PC, 100 μg/mL lipid, 0.1 mM Ca2+, 100 nM [3H]PDBu) it was 22.8 ± 1.8 nM; in assay [13] (Ki for bryostatin 1, 20:80 PS/PC, 100 μg/mL lipid, 0.1 mM Ca2+, 100 nM [3H]PDBu), 22.7 nM; in assay [13] (Ki for bryostatin 1, 100:0 PS/PC, 100 μg/mL lipid, 0.1 mM Ca2+, 100 nM [3H]PDBu) it was 8.07 ± 0.9 nM. For the same compound, the “affinity better than that of PDBu” value in [4] (full-length Munc13-1, 100% PS) was “approximately 15 fold”; in assay [13] (100% PS), 15 fold; in assay [13] (lower PS concentrations), 3 fold. Besides, the “translocation of Munc13-1 to the plasma membrane” value in assay [5] is given as “induced translocation of Munc13-1 to the plasma membrane”. Besides, in assay [6] (0.1 and 0.5 μM, immunostaining), the “level of endogenous Munc13-1 staining” value was “increased with both doses”. In addition, the “endogenous Munc13-1 levels by Western blot” value in [6] (0.1 or 0.5 μM) is on record as “increased”. In assay [7] (living HT22 cells, 1 μM), the “translocation of full-length Munc13-1” value was “translocated to the plasma membrane”. In addition, the “translocation (localization change) of Munc13-1 H567K” value in assay [8] is “no significant changes in localization”. Further, in [9], the “decrease in affinity of W588A (W22A) mutant C1 domain versus WT” value is given as 6.6 fold. Besides, the “translocation of ubMunc13-2” value in [10] is listed as “clear translocation”. In addition, the “expression of endogenous Munc13-1 in cytosol” value in [11] is “significantly increased the level of expression of Munc13-1”. The “transfer of Munc13-1 to membrane fraction” value in assay [12] was “caused Munc13-1 to transfer to the membrane fraction”. The “translocation of GFP-C1 domain” value in [14] was “translocated within 5–20 min from the nucleus to internal membranes but not to the plasma membrane”. The “translocation of full-length Munc13-1 W588A” value in assay [15] is reported as “translocation was lost”.
Consider `CCCCCCCCCCCCCC(=O)O[C@@H]1[C@@H](C)[C@@]2(O)[C@@H](C=C(CO)C[C@]3(O)C(=O)C(C)=C[C@@H]23)[C@@H]2C(C)(C)[C@]12OC(C)=O` [PMA, phorbol 12-myristate 13-acetate], for which the “translocation of GFP-tagged bMunc13-2” value in assay [2] is given as “translocation similar to that of GFP-tagged Munc13-1”. The “translocation of Munc13-1 to the plasma membrane” value in [5] was “induced translocation of Munc13-1 to the plasma membrane”. In [8], the “translocation (localization change) of Munc13-1 H567K” value is reported as “no significant changes in localization”. The “transfer of Munc13-1 to membrane fraction” value in assay [12] is “caused Munc13-1 to transfer to the membrane fraction”.
`CCCC(=O)O[C@@H]1[C@@H](C)[C@@]2(O)[C@@H](C=C(CO)C[C@]3(O)C(=O)C(C)=C[C@@H]23)[C@@H]2C(C)(C)[C@]12OC(=O)CCC` [PDBu, Phorbol 12,13-dibutyrate]: the Kd in [4] (setting [16]) came out at 7.09 ± 0.53 nM; in [9] (setting [16]) it was 809 ± 8.1 nM; in [13] (5:95 PS/PC), 82 ± 15 nM; in [13] (20:80 PS/PC), 69.5 ± 4.8 nM; in assay [13] (100:0 PS/PC) it was 124 ± 13 nM. For the same compound, the Ki in assay [4] (read-out: Ki for PDBu, 100% PS, measured in parallel with bryostatin 1) was determined as 7.1 ± 0.5 nM; in assay [13] (read-out: Ki for PDBu, PS/PC (20:80, w:w), assayed in parallel), 69.5 ± 4.8 nM; in [13] (read-out: Ki for PDBu, PS/PC (100:0)), 124 ± 13 nM. Further, the “effectiveness for inducing translocation relative to bryostatin 1” value in assay [7] (living HT22 cells, 1 μM) was “modestly less effective than was bryostatin 1”. For the same compound, the “decrease in affinity of W588A (W22A) mutant C1 domain versus WT” value in assay [9] was 6.5 fold.
